Results: ChEMBL document CHEMBL3259728, “Design, synthesis and biological evaluation of some novel substituted quinazolines as antitumor agents” (2014)

Key:
Assay type in all cases: functional
[1] = tested on: NCI-H23; assay: Growth inhibition of human NCI-H23 cells at 10 uM after 48 hrs by SRB assay; conditions: NCI-H23, 48 h, read-out: GI
Procedure, shortened: (§1)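 NCI-60 primary one-dose screen run at the US NCI, with human tumour lines from nine cancer types. Compound added once at 10^-5 M, followed by 48 h incubation. End point was sulforhodamine B protein staining read spectrophotometrically. Result given as percent growth of treated cells against untreated controls, reported as % growth inhibition.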

[2] = Growth inhibition of human OVCAR4 cells at 10 uM after 48 hrs by SRB assay; conditions: OVCAR-4, 48 h, read-out: GI; procedure, shortened: as §1
[3] = tested on: HL-60(TB); assay: Growth inhibition of human HL-60(TB) cells at 10 uM after 48 hrs by SRB assay; conditions: HL-60, 48 h, read-out: GI
Procedure, shortened: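 NCI 60-cell-line primary screen: compound added at single concentration 10^-5 M, cultures incubated 48 h; end point by sulforhodamine B protein staining read spectrophotometrically; result given as growth percentage of treated versus untreated control cells, reported as % growth inhibition.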

[4] = tested on: CAKI-1; assay: Growth inhibition of human CAKI-1 cells at 10 uM after 48 hrs by SRB assay; conditions: CAKI-1, 48 h, read-out: GI
Procedure, shortened: (§2)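 NCI primary one-dose screen. A single concentration of 10^-5 M was added to the cell culture, followed by 48 h incubation and an SRB protein-dye endpoint read spectrophotometrically. Results are growth percentage relative to untreated control cells, reported as % growth inhibition.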

[5] = tested on: MCF7; assay: Growth inhibition of human MCF7 cells at 10 uM after 48 hrs by SRB assay; conditions: MCF7, 48 h, read-out: GI; procedure, shortened: as §1
[6] = tested on: MDA-MB-468; assay: Growth inhibition of human MDA-MB-468 cells assessed as cell growth at 10 uM after 48 hrs by SRB assay; conditions: MDA-MB-468, 48 h, read-out: GI; procedure, shortened: as §1
[7] = tested on: SK-MEL-28; assay: Growth inhibition of human SK-MEL-28 cells at 10 uM after 48 hrs by SRB assay; conditions: SK-MEL-28, 48 h, read-out: GI; procedure, shortened: as §1
[8] = Growth inhibition of human RXF393 cells at 10 uM after 48 hrs by SRB assay; conditions: RXF 393, 48 h, read-out: GI; procedure, shortened: as §1
[9] = tested on: RPMI-8226; assay: Growth inhibition of human RPMI8226 cells at 10 uM after 48 hrs by SRB assay; conditions: RPMI-8226, 48 h, read-out: GI; procedure, shortened: as §1
[10] = tested on: A549; assay: Growth inhibition of human A549 cells at 10 uM after 48 hrs by SRB assay; conditions: A549, 48 h, read-out: GI; procedure, shortened: as §2
[11] = tested on: T47D; assay: Growth inhibition of human T47D cells at 10 uM after 48 hrs by SRB assay; conditions: read-out: GI; procedure, shortened: as §1
[12] = Growth inhibition of human UACC257 cells at 10 uM after 48 hrs by SRB assay; conditions: UACC-257, 48 h, read-out: GI; procedure, shortened: as §1
[13] = tested on: A498; assay: Growth inhibition of human A498 cells at 10 uM after 48 hrs by SRB assay; conditions: A498, 48 h, read-out: GI; procedure, shortened: as §2
[14] = tested on: SF-268; assay: Growth inhibition of human SF268 cells at 10 uM after 48 hrs by SRB assay; conditions: SF-268, 48 h, read-out: GI; procedure, shortened: as §1
[15] = Growth inhibition of human Hs578T cells at 10 uM after 48 hrs by SRB assay; conditions: Hs-578T, read-out: GI; procedure, shortened: as §1
[16] = tested on: ACHN; assay: Growth inhibition of human ACHN cells at 10 uM after 48 hrs by SRB assay; conditions: read-out: GI; procedure, shortened: as §2
[17] = tested on: SNB-75; assay: Growth inhibition of human SNB75 cells at 10 uM after 48 hrs by SRB assay; conditions: SNB-75, 48 h, read-out: GI; procedure, shortened: as §1
[18] = tested on: KM12; assay: Growth inhibition of human KM12 cells at 10 uM after 48 hrs by SRB assay; conditions: KM12, 48 h, read-out: GI; procedure, shortened: as §1
[19] = tested on: HT-29; assay: Growth inhibition of human HT-29 cells at 10 uM after 48 hrs by SRB assay; conditions: HT-29, 48 h, read-out: GI; procedure, shortened: as §1
[20] = Growth inhibition of human MOLT4 cells at 10 uM after 48 hrs by SRB assay; conditions: MOLT-4, 48 h, read-out: GI; procedure, shortened: as §1

SMILES: Cc1ccc(C(=O)Nc2ccc(Cl)cc2C(=O)Nc2ccccn2)cc1
- inhibition of growth at 10 µM [1]: < 10%
- inhibition of growth at 10 µM [2]: 22%
- inhibition of growth at 10 µM [3]: 16%
- inhibition of growth at 10 µM [4]: 20%
- inhibition of growth at 10 µM [5]: 19%
- inhibition of growth at 10 µM [6]: 11%
- inhibition of growth at 10 µM [7]: < 10%
- inhibition of growth at 10 µM [8]: < 10%
- inhibition of growth at 10 µM [9]: 15%
- inhibition of growth at 10 µM [10]: 13%
- inhibition of growth at 10 µM [11]: 20%
- inhibition of growth at 10 µM [12]: < 10%
- inhibition of growth at 10 µM [13]: 39%
- inhibition of growth at 10 µM [14]: 13%
- inhibition of growth at 10 µM [15]: < 10%
- inhibition of growth at 10 µM [16]: < 10%
- inhibition of growth at 10 µM [17]: 24%
- inhibition of growth at 10 µM [18]: 11%
- inhibition of growth at 10 µM [19]: 14%

SMILES: Cc1ccc(-c2nc3ccc(Cl)cc3c(=O)n2NC(=O)CNN)cc1
- inhibition of growth at 10 µM [1]: 13%
- inhibition of growth at 10 µM [2]: 80%
- inhibition of growth at 10 µM [3]: 12%
- inhibition of growth at 10 µM [4]: 35%
- inhibition of growth at 10 µM [5]: 22%
- inhibition of growth at 10 µM [6]: < 10%
- inhibition of growth at 10 µM [7]: 23%
- inhibition of growth at 10 µM [8]: 11%
- inhibition of growth at 10 µM [9]: 13%
- inhibition of growth at 10 µM [20]: < 10%
- inhibition of growth at 10 µM [10]: 23%
- inhibition of growth at 10 µM [11]: 52%
- inhibition of growth at 10 µM [12]: 23%
- inhibition of growth at 10 µM [13]: 46%
- inhibition of growth at 10 µM [14]: 28%
- inhibition of growth at 10 µM [15]: 40%
- inhibition of growth at 10 µM [16]: 42%
- inhibition of growth at 10 µM [17]: 25%
- inhibition of growth at 10 µM [18]: 21%
- inhibition of growth at 10 µM [19]: 33%

SMILES: Cc1ccc(-c2nc3ccc(Cl)cc3c3nnc(S)n23)cc1
- inhibition of growth at 10 µM [1]: < 10%
- inhibition of growth at 10 µM [2]: < 10%
- inhibition of growth at 10 µM [3]: < 10%
- inhibition of growth at 10 µM [4]: 15%
- inhibition of growth at 10 µM [5]: < 10%
- inhibition of growth at 10 µM [6]: < 10%
- inhibition of growth at 10 µM [7]: < 10%
- inhibition of growth at 10 µM [8]: < 10%
- inhibition of growth at 10 µM [9]: < 10%
- inhibition of growth at 10 µM [20]: 13%
- inhibition of growth at 10 µM [10]: 11%
- inhibition of growth at 10 µM [11]: < 10%
- inhibition of growth at 10 µM [12]: 33%
- inhibition of growth at 10 µM [13]: 19%
- inhibition of growth at 10 µM [14]: < 10%
- inhibition of growth at 10 µM [15]: < 10%
- inhibition of growth at 10 µM [16]: < 10%
- inhibition of growth at 10 µM [17]: < 10%
- inhibition of growth at 10 µM [18]: 11%
- inhibition of growth at 10 µM [19]: < 10%

SMILES: Cc1ccc(C2=Nc3ccc(Cl)cc3C3=NNCC(=O)NN23)cc1
- inhibition of growth at 10 µM [1]: < 10%
- inhibition of growth at 10 µM [2]: < 10%
- inhibition of growth at 10 µM [3]: < 10%
- inhibition of growth at 10 µM [4]: 14%
- inhibition of growth at 10 µM [5]: < 10%
- inhibition of growth at 10 µM [6]: 11%
- inhibition of growth at 10 µM [7]: < 10%
- inhibition of growth at 10 µM [8]: < 10%
- inhibition of growth at 10 µM [9]: < 10%
- inhibition of growth at 10 µM [20]: < 10%
- inhibition of growth at 10 µM [10]: 11%
- inhibition of growth at 10 µM [12]: < 10%
- inhibition of growth at 10 µM [13]: 34%
- inhibition of growth at 10 µM [14]: < 10%
- inhibition of growth at 10 µM [15]: < 10%
- inhibition of growth at 10 µM [16]: < 10%
- inhibition of growth at 10 µM [17]: < 10%
- inhibition of growth at 10 µM [18]: < 10%
- inhibition of growth at 10 µM [19]: < 10%
